# Source: ChEMBL document CHEMBL2157922, “Synthesis and antifungal activity of diverse C-2 pyridinyl and pyridinylvinyl substituted quinolines” (2012)
# Legend:
# Candida parapsilosis = test: Antifungal activity against Candida parapsilosis CCC 124 after 48 hrs by broth microdilution technique; type: functional; settings: Lodderomyces parapsilosis, CCC 124, 48 h
# Cryptococcus neoformans [1] = test: Antifungal activity against Cryptococcus neoformans IM 972724 after 48 hrs by broth microdilution technique; type: functional; settings: IM 972724, 48 h
# Summary of the method: (§1)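 C. neoformans was tested by 96-well RPMI-1640 microdilution, with DMSO-matched growth and sterility control wells. Plates were incubated 48 h at 30 °C in a moist, dark chamber and read at OD405. % inhibition = 100 − (CTW − SCW)/(GCW − SCW), in duplicate. For the clinical isolates, MIC80 and MIC50 are the lowest concentrations giving 80% and 50% inhibition.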
# Candida albicans [2] = test: Antifungal activity against Candida albicans CCC 129 after 48 hrs by broth microdilution technique; type: functional; settings: CCC 129, 48 h
# Cryptococcus neoformans [3] = test: Antifungal activity against Cryptococcus neoformans ATCC 32264 at 31.2 ug/ml after 48 hrs; type: functional; settings: ATCC 32264, 48 h; summary of the method: as §1
# Aspergillus fumigatus = test: Antifungal activity against Aspergillus fumigatus ATCC 26934 after 48 hrs by broth microdilution technique; type: functional; settings: ATCC 26934, 48 h
# Summary of the method: (§2)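 Moulds and dermatophytes were run by CLSI broth microdilution in MOPS-buffered RPMI-1640 at pH 7.0. Aspergillus was incubated at 30 °C and dermatophytes at 28–30 °C, in a moist, dark chamber. MIC100, the lowest concentration with no visible growth, was read visually at a time set by growth of the control fungus.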
# Candida albicans [4] = test: Antifungal activity against Candida albicans CCC 125 after 48 hrs by broth microdilution technique; type: functional; settings: CCC 125, 48 h
# Aspergillus flavus = test: Antifungal activity against Aspergillus flavus ATCC 9170 after 48 hrs by broth microdilution technique; type: functional; settings: ATCC 9170, 48 h; summary of the method: as §2
# Candida albicans [5] = test: Antifungal activity against Candida albicans CCC 126 after 48 hrs by broth microdilution technique; type: functional; settings: CCC 126, 48 h
# Candida tropicalis = test: Antifungal activity against Candida tropicalis CCC 131 after 48 hrs by broth microdilution technique; type: functional; settings: CCC 131, 48 h
# Candida albicans [6] = test: Antifungal activity against Candida albicans CCC 130 after 48 hrs by broth microdilution technique; type: functional; settings: CCC 130, 48 h
# Trichophyton rubrum = test: Antifungal activity against Trichophyton rubrum CCC 113 after 48 hrs by broth microdilution technique; type: functional; settings: CCC 113, 48 h
# Cryptococcus neoformans [7] = test: Antifungal activity against Cryptococcus neoformans IM 042074 after 48 hrs by broth microdilution technique; type: functional; settings: IM 042074, 48 h; summary of the method: as §1
# Candida albicans [8] = test: Antifungal activity against Candida albicans CCC 127 after 48 hrs by broth microdilution technique; type: functional; settings: CCC 127, 48 h
# Cryptococcus neoformans [9] = test: Antifungal activity against Cryptococcus neoformans IM 983040 after 48 hrs by broth microdilution technique; type: functional; settings: IM 983040, 48 h; summary of the method: as §1
# Cryptococcus neoformans [10] = test: Antifungal activity against Cryptococcus neoformans IM 983036 after 48 hrs by broth microdilution technique; type: functional; settings: IM 983036, 48 h; summary of the method: as §1
# Aspergillus niger = test: Antifungal activity against Aspergillus niger ATCC 9029 after 48 hrs by broth microdilution technique; type: functional; settings: ATCC 9029, 48 h; summary of the method: as §2
# Nakaseomyces glabratus = test: Antifungal activity against Candida glabrata CCC 115 after 48 hrs by broth microdilution technique; type: functional; settings: CCC 115, 48 h
# Candida albicans [11] = test: Antifungal activity against Candida albicans ATCC 10231 after 48 hrs by broth microdilution technique; type: functional; settings: ATCC 10231, 48 h
# Summary of the method: (§3)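 Yeasts were tested by CLSI broth microdilution in RPMI-1640 buffered to pH 7.0 with MOPS, with compound from 250 down to 0.98 in DMSO stocks. Trays were held at 30 °C in a moist, dark chamber. MIC100, the lowest concentration giving total visual inhibition against the growth control, was read by eye at 48 h.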
# Cryptococcus neoformans [12] = test: Antifungal activity against Cryptococcus neoformans ATCC 32264 after 48 hrs by broth microdilution technique; type: functional; settings: ATCC 32264, 48 h; summary of the method: as §3
# Saccharomyces cerevisiae = test: Antifungal activity against Saccharomyces cerevisiae ATCC 9763 after 48 hrs by broth microdilution technique; type: functional; settings: ATCC 9763, 48 h; summary of the method: as §3
# Nannizzia gypsea = test: Antifungal activity against Microsporum gypseum CCC 115 after 48 hrs by broth microdilution technique; type: functional; settings: CCC 115, 48 h; summary of the method: as §2
# Candida albicans [13] = test: Antifungal activity against Candida albicans ATCC 10231 at 31.2 ug/ml after 24 hrs; type: functional; settings: ATCC 10231, 24 h
# Summary of the method: (§4)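 C. albicans was grown in 96-well RPMI-1640 broth microdilution with compound wells diluted from DMSO stocks. Growth wells with matched DMSO and sterility wells were included. After 24 h at 30 °C in a moist, dark chamber, OD405 was read. % inhibition = 100 − (CTW − SCW)/(GCW − SCW) OD, done in duplicate.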
# Pichia kudriavzevii = test: Antifungal activity against Candida krusei CCC 117 after 48 hrs by broth microdilution technique; type: functional; settings: CCC 117, 48 h
# Cryptococcus neoformans [14] = test: Antifungal activity against Cryptococcus neoformans IM 972751 after 48 hrs by broth microdilution technique; type: functional; settings: IM 972751, 48 h; summary of the method: as §1
# Cryptococcus neoformans [15] = test: Antifungal activity against Cryptococcus neoformans IM 00319 after 48 hrs by broth microdilution technique; type: functional; settings: IM 00319, 48 h; summary of the method: as §1
# Candida albicans [16] = test: Antifungal activity against Candida albicans CCC 130 after 24 hrs by broth microdilution technique; settings: CCC 130, 24 h
# Candida albicans [17] = test: Antifungal activity against Candida albicans CCC 128 after 48 hrs by broth microdilution technique; type: functional; settings: CCC 128, 48 h
# Candida albicans [18] = test: Antifungal activity against Candida albicans ATCC 10231 at 15.6 ug/ml after 24 hrs; type: functional; settings: ATCC 10231, 24 h; summary of the method: as §4
# [19] = test system: Trichophyton mentagrophytes; test: Antifungal activity against Trichophyton mentagrophytes ATCC 9972 after 48 hrs by broth microdilution technique; type: functional; settings: ATCC 9972, 48 h; summary of the method: as §2
# Candida albicans [20] = test: Antifungal activity against Candida albicans ATCC 10231 at 7.8 ug/ml after 24 hrs; type: functional; settings: ATCC 10231, 24 h; summary of the method: as §4
smiles,measurement,setting,value
C(=C\c1ccc2ccccc2n1)/c1ccncc1,MIC50,Candida parapsilosis,7.8 µg/mL
same,MIC80,Candida parapsilosis,31.2 µg/mL
same,MIC50,Cryptococcus neoformans [1],7.8 µg/mL
same,MIC80,Cryptococcus neoformans [1],31.2 µg/mL
same,MIC50,Candida albicans [2],15.6 µg/mL
same,MIC80,Candida albicans [2],31.2 µg/mL
same,inhibition at 31.2 µg/mL,Cryptococcus neoformans [3],80%
same,MFC,Aspergillus fumigatus,250 µg/mL
same,MIC,Aspergillus fumigatus,125 µg/mL
same,MIC50,Candida albicans [4],7.8 µg/mL
same,MIC80,Candida albicans [4],15.6 µg/mL
same,MFC,Aspergillus flavus,250 µg/mL
same,MIC,Aspergillus flavus,125 µg/mL
same,MIC50,Candida albicans [5],15.6 µg/mL
same,MIC80,Candida albicans [5],31.2 µg/mL
same,MIC50,Candida tropicalis,31.2 µg/mL
same,MIC80,Candida tropicalis,62.5 µg/mL
same,MIC80,Candida albicans [6],15.6 µg/mL
same,MFC,Trichophyton rubrum,125 µg/mL
same,MIC,Trichophyton rubrum,31 µg/mL
same,MIC50,Cryptococcus neoformans [7],3.9 µg/mL
same,MIC80,Cryptococcus neoformans [7],31.2 µg/mL
same,MIC50,Candida albicans [8],15.6 µg/mL
same,MIC80,Candida albicans [8],15.6 µg/mL
same,MIC50,Cryptococcus neoformans [9],7.8 µg/mL
same,MIC80,Cryptococcus neoformans [9],31.2 µg/mL
same,MIC50,Cryptococcus neoformans [10],7.8 µg/mL
same,MIC80,Cryptococcus neoformans [10],31.2 µg/mL
same,MFC,Aspergillus niger,> 250 µg/mL
same,MIC,Aspergillus niger,125 µg/mL
same,MIC50,Nakaseomyces glabratus,31.2 µg/mL
same,MIC80,Nakaseomyces glabratus,62.5 µg/mL
same,MFC,Candida albicans [11],250 µg/mL
same,MIC,Candida albicans [11],62 µg/mL
same,MIC50,Candida albicans [11],7.8 µg/mL
same,MIC80,Candida albicans [11],15.6 µg/mL
same,MFC,Cryptococcus neoformans [12],125 µg/mL
same,MIC,Cryptococcus neoformans [12],62 µg/mL
same,MIC50,Cryptococcus neoformans [12],15.6 µg/mL
same,MIC80,Cryptococcus neoformans [12],31.2 µg/mL
same,MFC,Saccharomyces cerevisiae,250 µg/mL
same,MIC,Saccharomyces cerevisiae,62 µg/mL
same,MFC,Nannizzia gypsea,125 µg/mL
same,MIC,Nannizzia gypsea,31 µg/mL
same,inhibition at 31.2 µg/mL,Candida albicans [13],80%
same,MIC50,Pichia kudriavzevii,15.6 µg/mL
same,MIC80,Pichia kudriavzevii,31.2 µg/mL
same,MIC50,Cryptococcus neoformans [14],3.9 µg/mL
same,MIC80,Cryptococcus neoformans [14],31.2 µg/mL
same,MIC50,Cryptococcus neoformans [15],7.8 µg/mL
same,MIC80,Cryptococcus neoformans [15],31.2 µg/mL
same,MIC50,Candida albicans [16],7.8 µg/mL
same,MIC50,Candida albicans [17],7.8 µg/mL
same,MIC80,Candida albicans [17],15.6 µg/mL
same,inhibition at 15.6 µg/mL,Candida albicans [18],80%
same,MFC,[19],125 µg/mL
same,MIC,[19],31 µg/mL
same,inhibition at 7.8 µg/mL,Candida albicans [20],50%
